Assay outcomes as filed in PubChem BioAssay.
AHR activator: human AHR activation. activation, % at 5 µM. P35869. AHR-responsive luciferase reporter cells, luminescence. hit rate 2.5% among 320,000; in the data active = activation above about 47%
JMJD2C inh: inhibitors of human GASC-1 (JMJD2C) demethylase. GST-JMJD2C(1-420) H3K9me3 demethylation, DELFIA europium. inhibition, % at 2.35 µM. AID 2099. hit rate 0.069% among 330,000. Q9H3R0;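 active = more than half of a compound's replicate wells show inhibition beyond 50%, single wells judged on their own value; inconclusive = some, but no more than half, of replicates pass 50% inhibition; inactive = no replicate passes 50% inhibition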;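 note: signal counts dimethyl H3K9 product captured on neutravidin plate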
GAA850 FXN act: increases GAA850 frataxin promoter reporter activity; HEK293 lucGAA850 FXN promoter luciferase reporter, 24 h; percent of 10 µM SAHA response; activation, % at 6 µM; hit rate 0.56% among 360,000; AID 540364;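 active = activation above the average of all compounds screened plus 3 SD, cutoff fixed separately per campaign, cut at about 7.5% in these data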
SR-BI DiI-HDL act: activators of SR-BI mediated HDL lipid uptake. AID 504775. hit rate 0.096% among 320,000. activation, % at 12.5 µM. CHO ldlA[mSR-BI] cells, DiI-HDL uptake fluorescence, 3 h; 100 = double the neutral-control signal;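 active = mean replicate activation of at least 60% and every replicate at or above 60%; inconclusive = mean or all-replicate condition met, but not both; inactive = mean below 60% and not all replicates reaching 60%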
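Material: SR-BI-overexpressing, LDLR-lacking CHO cells | Dosing: Single compound concentration, delivered by pin transfer | Probe or stimulus: Labelled HDL, 10 µg/mL | Signal: Bottom-read cell fluorescence after medium removal, ex 550/em 595 nm | Schedule: 3 h, 37 °C | Evaluation: HDL uptake via cellular fluorescence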
SR-BI DiI inh: inhibitors of mouse SR-BI mediated HDL lipid uptake | ldlA[mSR-BI] CHO cells, DiI-HDL uptake fluorescence, 3 h | inhibition, % at 12.5 µM | hit rate 0.96% among 320,000 | AID 488896;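 active = mean replicate inhibition of at least 70% and a set share of replicates each scoring 70 or more; inconclusive = meets just one of the two criteria; inactive = fails both criteria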
Target sequence (Q61009 whole entry, looked up): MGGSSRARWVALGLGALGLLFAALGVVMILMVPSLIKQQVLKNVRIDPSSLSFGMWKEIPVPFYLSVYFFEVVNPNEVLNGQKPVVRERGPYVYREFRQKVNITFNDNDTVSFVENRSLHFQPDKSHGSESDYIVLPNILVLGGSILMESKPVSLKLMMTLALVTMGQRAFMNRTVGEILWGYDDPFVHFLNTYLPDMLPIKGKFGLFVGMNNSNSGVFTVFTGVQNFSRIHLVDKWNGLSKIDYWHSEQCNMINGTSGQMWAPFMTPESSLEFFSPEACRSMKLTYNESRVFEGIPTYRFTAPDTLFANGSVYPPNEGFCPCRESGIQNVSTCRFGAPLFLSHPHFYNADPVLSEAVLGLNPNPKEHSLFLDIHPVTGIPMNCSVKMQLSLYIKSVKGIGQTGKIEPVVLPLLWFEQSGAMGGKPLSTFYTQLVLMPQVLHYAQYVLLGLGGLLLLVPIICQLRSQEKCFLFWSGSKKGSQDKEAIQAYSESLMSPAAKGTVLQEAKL
Hits are given with their value; . = inactive; ? = inconclusive; / = no result shown. This is a sample that favours compounds with a hit; in the whole collection about 3.7% have one here.

SMILES | AHR activator | JMJD2C inh | GAA850 FXN act | SR-BI DiI-HDL act | SR-BI DiI inh
O=C(Nc1ccccc1)c1cc2ccc3ccccc3c2s1 | 68.6 | . | . | . | .
COc1ccccc1Nc1nnc(SCc2cc(=O)n3ccsc3n2)s1 | . | . | . | . | .
CN1C(=O)CSc2ccc(NC(=O)N3CCN(c4ccccc4)CC3)cc21 | . | . | . | . | 77.5
C/C(=N/NS(=O)(=O)c1ccc(Cl)cc1)c1ccncc1 | . | . | . | . | .
Cc1cc(C)nc(Nc2cccc(C(F)(F)F)c2)n1 | . | . | . | . | .
COc1ccc(-c2c(C)nn3c(N4CCN(Cc5ccccc5)CC4)cc(C)nc23)cc1OC | . | . | . | . | 77
O=C(c1ccccc1-c1nc(-c2ccc(Cl)cc2)no1)N1CCCC1 | 53.3 | . | . | . | .
CNC(=O)c1csc(-c2ccc(Cl)cc2)n1 | . | . | . | . | .
CCOc1ccccc1NC(=O)C(OC(=O)C1CC1)c1ccccc1 (configuration not stated) | . | . | . | . | .
COc1ccc(N=c2oc3cc(O)ccc3cc2C(=O)NCC2CCCO2)cc1 (configuration not stated) | . | . | . | . | .
Oc1ccccc1-c1nc(NC2CCCC2)c2ccccc2n1 | . | . | . | . | 81.6
CCCCN(CC)C(=O)Cc1cn(C)c2ccccc12 | . | . | . | . | .
O=C(Nc1nc(-c2ccc(F)cc2)cs1)c1cccc(N2C(=O)CCC2=O)c1 | 48 | . | . | . | 81
Cc1c(/C=N/NC(N)=O)c2ccccn2c1C(=O)c1ccncc1 | . | . | . | / | /
CCOc1ccc(/C=N/NC(=O)c2ccc(CSc3nc4ccccc4[nH]3)cc2)cc1 | . | . | . | . | .
Clc1ccc(C=NN2CCCCCC2)cc1Cl | / | / | . | . | .
O=C(N/N=C/c1cn(-c2ccccc2)nc1-c1cc2ccccc2o1)c1ccncc1 | 68 | . | . | . | .
Cc1ccc(C(=O)OCC(=O)N2c3ccccc3NC(=O)C2(C)C)cc1S(=O)(=O)N1CCCCC1 | . | . | . | . | 84.1
Cn1c(=O)c2c(ncn2CC(=O)OCC(=O)NNC(=O)c2ccc(Cl)cc2)n(C)c1=O | . | . | . | . | .
CCc1ccc(NC(=O)CSc2nnc(-c3cnccn3)n2C)cc1 | . | . | . | . | .
O=c1c2c([N+](=O)[O-])cc([N+](=O)[O-])cc2sn1-c1ccc(Br)cc1 | . | . | . | . | 79.1
O=C(c1cc(-c2ccccc2Cl)on1)N1CCN(C(=O)c2ccco2)CC1 | . | . | . | / | /
Cc1ccc2oc(-c3cccc(NC(=S)NC(=O)/C=C/c4ccco4)c3)nc2c1 | 67.4 | . | . | . | .
CCc1ccc(NC(=S)NNC(=O)c2ccccc2OC(F)F)cc1 | 49 | . | / | / | /
C[C@@H](NC(=O)[C@@H]1Cc2ccccc2CN1C(=O)OC(C)(C)C)C(=O)NC1CCCC1 | . | . | . | . | .
SMILES | AHR activator | JMJD2C inh | GAA850 FXN act | SR-BI DiI-HDL act | SR-BI DiI inh
CCC(CNc1cc(OC)cc2cccnc12)NC1CCCCC1 (configuration not stated) | 48.5 | . | . | . | .
Cc1nc2oc3ccccc3c(=O)c2c(=O)n1Cc1ccccc1 | . | . | . | . | .
CN1C(=O)/C(=C/c2ccc(OCc3ccccc3F)cc2)N(C)C1=S | . | . | . | . | .
O=C(Cc1ccc(F)cc1)Nc1nnc(SCC(=O)NC2CCCC2)s1 | . | . | . | . | .
NNC(=O)CNS(=O)(=O)c1ccc([N+](=O)[O-])cc1 | . | . | . | . | .
Cc1ccnc(NC(=O)COc2c(C)cc(C)cc2[N+](=O)[O-])c1 | . | / | . | . | 98
CCCOc1cccc(C(=O)NC(=S)Nc2ccccc2)c1 | . | . | . | . | .
CCCCCn1c(N)c(-c2nc3ccccc3s2)c2c([N+](=O)[O-])nn(CC)c(=O)c21 | . | . | . | . | 83
O=C1N[C@@H](Cc2cn(S(=O)(=O)c3ccccc3)c3ccccc23)C(=O)N[C@H]1Cc1ccccc1 | . | . | . | . | .
COc1ccc(/C=N/N(C(C)=O)c2nc(-c3ccc(C)cc3)cs2)cc1 | . | . | . | . | .
COc1cccc(NC(=S)Nc2cc(C)cc(C)n2)c1 | 66 | . | . | . | .
COc1cc2c(cc1OC)C1(CCCC1)C(N)=C2C#N | 48 | . | . | . | .
COc1ccc(CN(C)c2ccc(S(=O)(=O)N3CCN(C)CC3)cc2[N+](=O)[O-])cc1OC | . | . | . | . | .
CC(=O)c1ccc(OCCCC(=O)Nc2cccc(-c3nn[nH]n3)c2)cc1 | . | . | . | . | .
CCNC(=S)N/N=C/c1cn(Cc2ccccc2F)c2ccccc12 | 51.0 | . | . | . | .
NNC(=O)c1cc2c(s1)-c1cc(Cl)ccc1SC2 | 64 | . | . | . | 99
CN(CC(=O)Nc1c(Cl)cccc1Cl)CC(=O)N1CCc2ccccc21 | / | / | . | / | /
CN(C(=O)CSc1ccncc1)C1CCCN(Cc2ccccc2F)C1 (configuration not stated) | . | . | . | . | .
COc1ccc(NS(=O)(=O)c2ccc(N3CC(O)=C(c4ccccc4)C3=N)cc2)cc1 | . | . | . | . | .
COc1ccc(NC(=O)c2cc3cc(C)ccc3n2C)c(OC)c1 | 58.7 | . | . | . | .
Cc1cccc(OCC(=O)N/N=C\c2cn(C)c3ccccc23)c1 | 72.3 | . | . | . | .
CSc1ccccc1C(=O)Nc1ccc2c(c1)OCO2 | 54 | . | . | / | /
O=C(Nc1ccccc1Cl)c1cc2ccccc2o/c1=N\O | 76.1 | . | . | . | .
COc1ccc(C(=O)Nc2sc3c(c2C#N)CCN(C(C)=O)C3)cc1 | . | . | . | . | 76.0
O=[N+]([O-])c1ccc(O)c(/C=N/NC2=NS(=O)(=O)c3ccccc32)c1 | . | . | . | . | 87.7
SMILES | AHR activator | JMJD2C inh | GAA850 FXN act | SR-BI DiI-HDL act | SR-BI DiI inh
COc1cccc(C(=O)Cn2c(=N)n(C)c3ccccc32)c1 | 52 | . | . | . | .
Cc1onc(-c2ccccc2)c1C(=O)NCc1ccccc1F | . | . | . | / | /
COC(=O)[C@]1(Cc2ccccc2)N[C@H](CN(C)C(=O)Nc2ccc(Cl)cc2)[C@@H]2C(=O)N(C)C(=O)[C@@H]21 | . | / | . | . | .
Cc1cccc(C)c1NC(=S)NN(Cc1ccccc1)c1ccccc1 | . | 71.7 | . | . | .
CCOC(=O)N1CCN(Cc2cc(Cl)c3cccnc3c2O)CC1 | . | . | / | / | /
O=C(O)CNc1nc(-c2ccccc2)nc2c1oc1ccccc12 | . | . | . | . | .
Cc1oc2nc(SCC(=O)NC3CCCCC3)nc(N)c2c1C | . | / | . | 388.5 | .
O=C(Nc1cc(Sc2ccccn2)cc([N+](=O)[O-])c1)c1ccc([N+](=O)[O-])cc1 | . | / | . | . | 90
O=C(c1ccc(Br)o1)N1CCN(c2ccc3nnc(-c4ccc(F)cc4)n3n2)CC1 | 47 | . | . | . | .
Oc1ccc(C2=NN(c3ccccc3)C(c3ccc(F)cc3)C2)cc1 (configuration not stated) | . | . | . | . | .
CCOc1ccc2oc(C(=O)N(C)CC(=O)Nc3ccc(OCC)c(OCC)c3)c(C)c2c1 | . | . | . | . | 82.5
